Experimental data: ChEMBL document CHEMBL1933013, “Synthesis, SAR, and preliminary mechanistic evaluation of novel antiproliferative N⁶,5'-bis-ureido- and 5'-carbamoyl-N⁶-ureidoadenosine derivatives” (Bioorg Med Chem, 2012)
In brackets after ≈: the same amount, converted by molar mass. Activity calls are given as the source filed them. The calls are words filed in the database; no cut-off is given here.

What was measured:
[1] = biological target: Myosin light chain kinase (Homo sapiens) (UniProt Q32MK0); experiment: Inhibition of MYLK3 at 10 uM after 1 hr by competitive binding assay
Outline: (§1)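 Single-dose competitive binding at 10 μM against immobilized ATP-site ligands (DiscoveRx): phage-tagged or HEK-293-expressed DNA-tagged kinase with ligand-loaded streptavidin magnetic beads in 20% SeaBlock, 0.17× PBS, 0.05% Tween 20, 6 mM DTT, 1 h room temperature with shaking. Beads washed, eluted with 0.5 μM free ligand for 30 min; bound kinase quantified by qPCR as % binding inhibition.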

[2] = biological target: Serine/threonine-protein kinase Nek2 (Homo sapiens) (UniProt P51955); experiment: Inhibition of NEK2 at 10 uM after 1 hr by competitive binding assay; outline: as §1
[3] = biological target: Mitogen-activated protein kinase 11 (Homo sapiens) (UniProt Q15759); experiment: Inhibition of MAPK11 at 10 uM after 1 hr by competitive binding assay; outline: as §1
[4] = biological target: Receptor tyrosine-protein kinase erbB-2 (Homo sapiens) (UniProt P04626); experiment: Inhibition of ErbB2 at 10 uM after 1 hr by competitive binding assay; outline: as §1
[5] = biological target: Tyrosine-protein kinase Blk (Homo sapiens) (UniProt P51451); experiment: Inhibition of Blk at 10 uM after 1 hr by competitive binding assay; outline: as §1
[6] = biological target: Protein kinase C epsilon type (Homo sapiens) (UniProt Q02156); experiment: Inhibition of PRKCE at 10 uM after 1 hr by competitive binding assay; outline: as §1
[7] = biological target: Myosin light chain kinase family member 4 (Homo sapiens) (UniProt Q86YV6); experiment: Inhibition of MYLK4 at 10 uM after 1 hr by competitive binding assay; outline: as §1
[8] = biological target: T1, Bone morphogenetic protein receptor type-1B (Homo sapiens, UniProt O00238); experiment: Inhibition of BMPR1B at 10 uM after 1 hr by competitive binding assay; outline: as §1
[9] = biological target: Serine/threonine-protein kinase DCLK1 (Homo sapiens) (UniProt O15075); experiment: Inhibition of DCLK1 at 10 uM after 1 hr by competitive binding assay; outline: as §1
[10] = biological target: Homeodomain-interacting protein kinase 1 (Homo sapiens) (UniProt Q86Z02); experiment: Inhibition of HIPK1 at 10 uM after 1 hr by competitive binding assay; outline: as §1
[11] = biological target: MAP kinase-interacting serine/threonine-protein kinase 2 (Homo sapiens) (UniProt Q9HBH9); experiment: Inhibition of MKNK2 at 10 uM after 1 hr by competitive binding assay; outline: as §1
[12] = biological target: NT-3 growth factor receptor (Homo sapiens) (UniProt Q16288); experiment: Inhibition of NTRK3 at 10 uM after 1 hr by competitive binding assay; outline: as §1
[13] = biological target: Tyrosine-protein kinase ABL1 (Homo sapiens) (UniProt P00519); experiment: Inhibition of ABL1 at 10 uM after 1 hr by competitive binding assay; outline: as §1
[14] = biological target: Tyrosine-protein kinase Tec (Homo sapiens) (UniProt P42680); experiment: Inhibition of TEC at 10 uM after 1 hr by competitive binding assay; outline: as §1
[15] = biological target: Receptor-type tyrosine-protein kinase FLT3 (Homo sapiens) (UniProt P36888); experiment: Inhibition of FLT-3 kinase at 10 uM after 1 hr by competitive binding assay; outline: as §1
[16] = biological target: Epidermal growth factor receptor (Homo sapiens) (UniProt P00533); experiment: Inhibition of EGFR at 10 uM after 1 hr by competitive binding assay; outline: as §1
[17] = biological target: T1, Bone morphogenetic protein receptor type-1B; experiment: Binding affinity to BMPR1B by multi dose competitive binding assay
CCRF-CEM = experiment: Antiproliferative activity against human CEM cells after 72 hrs; format: cell-based
Outline: (§2)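 Cells in growth medium grown with variable compound concentrations at 37 °C in humidified CO2-controlled atmosphere; incubation 48 h for L1210 and FM3A, 72 h for CEM, 96 h for HeLa. Cell number counted by Coulter counter; IC50 = concentration inhibiting proliferation by 50%.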

L1210 = experiment: Antiproliferative activity against mouse L1210 cells after 48 hrs; format: functional, cell-based; conditions: L1210, 48 h; outline: as §2
FM3A = experiment: Antiproliferative activity against mouse FM3A cells after 48 hrs; format: functional, cell-based; outline: as §2
HeLa = experiment: Antiproliferative activity against human HeLa cells after 96 hrs; format: functional, cell-based; outline: as §2
[18] = Antiproliferative activity against human NCI60 cells; format: functional, cell-based
[19] = biological target: T1, Bone morphogenetic protein receptor type-1B; experiment: Binding affinity to BMPR1B at >30 uM by multi dose competitive binding assay

T1 sequence (O00238 whole entry): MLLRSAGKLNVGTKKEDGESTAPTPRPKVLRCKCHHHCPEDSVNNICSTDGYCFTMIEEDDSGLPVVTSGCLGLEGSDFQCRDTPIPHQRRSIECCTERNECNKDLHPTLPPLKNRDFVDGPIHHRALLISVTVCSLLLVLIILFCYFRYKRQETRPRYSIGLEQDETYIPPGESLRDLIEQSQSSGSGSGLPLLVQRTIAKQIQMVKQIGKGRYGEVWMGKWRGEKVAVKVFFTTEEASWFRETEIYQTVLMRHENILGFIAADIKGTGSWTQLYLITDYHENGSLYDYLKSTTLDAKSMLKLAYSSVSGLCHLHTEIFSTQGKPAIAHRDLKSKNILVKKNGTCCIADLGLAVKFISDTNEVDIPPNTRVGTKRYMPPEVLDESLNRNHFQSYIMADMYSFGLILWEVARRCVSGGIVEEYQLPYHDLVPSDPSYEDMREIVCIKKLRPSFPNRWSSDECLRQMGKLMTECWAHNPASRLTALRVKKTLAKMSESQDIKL
Tyrosine-protein kinase ABL1 (Homo sapiens), sequence (P00519 whole entry): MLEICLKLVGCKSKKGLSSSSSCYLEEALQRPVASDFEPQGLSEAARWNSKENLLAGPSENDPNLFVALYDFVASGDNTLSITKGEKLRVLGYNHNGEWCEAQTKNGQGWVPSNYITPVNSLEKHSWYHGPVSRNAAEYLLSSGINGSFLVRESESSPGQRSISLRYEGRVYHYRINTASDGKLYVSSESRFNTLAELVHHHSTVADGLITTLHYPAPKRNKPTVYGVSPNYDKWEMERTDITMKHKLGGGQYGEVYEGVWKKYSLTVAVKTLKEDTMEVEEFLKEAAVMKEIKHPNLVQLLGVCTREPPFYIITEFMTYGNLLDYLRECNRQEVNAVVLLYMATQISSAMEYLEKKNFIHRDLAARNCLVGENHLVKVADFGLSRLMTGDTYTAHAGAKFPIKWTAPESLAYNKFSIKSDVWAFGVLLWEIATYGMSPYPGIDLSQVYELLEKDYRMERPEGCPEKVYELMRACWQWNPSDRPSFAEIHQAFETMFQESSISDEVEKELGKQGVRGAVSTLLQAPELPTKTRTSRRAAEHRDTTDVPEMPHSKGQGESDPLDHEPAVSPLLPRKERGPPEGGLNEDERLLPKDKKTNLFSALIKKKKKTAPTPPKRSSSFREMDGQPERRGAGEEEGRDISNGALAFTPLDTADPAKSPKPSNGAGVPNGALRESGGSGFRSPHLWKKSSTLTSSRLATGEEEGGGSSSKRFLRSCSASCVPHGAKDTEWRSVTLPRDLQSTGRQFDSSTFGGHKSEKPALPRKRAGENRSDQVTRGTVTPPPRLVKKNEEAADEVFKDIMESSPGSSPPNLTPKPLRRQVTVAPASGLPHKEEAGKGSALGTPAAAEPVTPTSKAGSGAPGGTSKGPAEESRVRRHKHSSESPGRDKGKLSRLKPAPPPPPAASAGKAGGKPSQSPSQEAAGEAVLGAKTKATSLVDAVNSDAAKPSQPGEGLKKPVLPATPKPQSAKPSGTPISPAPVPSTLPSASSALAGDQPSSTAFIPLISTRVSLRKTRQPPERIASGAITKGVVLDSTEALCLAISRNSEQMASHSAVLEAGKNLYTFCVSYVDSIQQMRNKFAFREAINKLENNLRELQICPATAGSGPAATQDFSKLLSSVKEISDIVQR
NT-3 growth factor receptor (Homo sapiens), sequence (Q16288 32-839 limits assumed): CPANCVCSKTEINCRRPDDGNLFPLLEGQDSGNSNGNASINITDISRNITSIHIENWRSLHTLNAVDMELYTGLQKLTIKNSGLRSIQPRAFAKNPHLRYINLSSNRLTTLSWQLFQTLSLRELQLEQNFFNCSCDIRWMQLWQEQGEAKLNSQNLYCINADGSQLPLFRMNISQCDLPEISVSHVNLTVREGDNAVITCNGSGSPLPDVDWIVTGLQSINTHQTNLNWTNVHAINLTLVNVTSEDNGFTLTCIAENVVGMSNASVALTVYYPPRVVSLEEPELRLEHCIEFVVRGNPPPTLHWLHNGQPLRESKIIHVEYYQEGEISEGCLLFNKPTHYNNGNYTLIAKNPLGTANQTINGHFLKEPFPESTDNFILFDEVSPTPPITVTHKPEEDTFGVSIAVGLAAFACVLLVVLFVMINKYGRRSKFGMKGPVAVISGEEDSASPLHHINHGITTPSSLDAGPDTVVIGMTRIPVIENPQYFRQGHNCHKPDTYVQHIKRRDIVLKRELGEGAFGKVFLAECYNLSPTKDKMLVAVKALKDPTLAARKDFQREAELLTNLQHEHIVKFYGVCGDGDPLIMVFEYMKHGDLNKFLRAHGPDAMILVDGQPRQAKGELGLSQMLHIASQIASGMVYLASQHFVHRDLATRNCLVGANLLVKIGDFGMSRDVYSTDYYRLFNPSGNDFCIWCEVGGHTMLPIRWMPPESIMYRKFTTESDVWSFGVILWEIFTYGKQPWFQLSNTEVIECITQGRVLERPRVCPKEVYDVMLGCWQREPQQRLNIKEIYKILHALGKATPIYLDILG
Serine/threonine-protein kinase DCLK1 (Homo sapiens), sequence (O15075 whole entry): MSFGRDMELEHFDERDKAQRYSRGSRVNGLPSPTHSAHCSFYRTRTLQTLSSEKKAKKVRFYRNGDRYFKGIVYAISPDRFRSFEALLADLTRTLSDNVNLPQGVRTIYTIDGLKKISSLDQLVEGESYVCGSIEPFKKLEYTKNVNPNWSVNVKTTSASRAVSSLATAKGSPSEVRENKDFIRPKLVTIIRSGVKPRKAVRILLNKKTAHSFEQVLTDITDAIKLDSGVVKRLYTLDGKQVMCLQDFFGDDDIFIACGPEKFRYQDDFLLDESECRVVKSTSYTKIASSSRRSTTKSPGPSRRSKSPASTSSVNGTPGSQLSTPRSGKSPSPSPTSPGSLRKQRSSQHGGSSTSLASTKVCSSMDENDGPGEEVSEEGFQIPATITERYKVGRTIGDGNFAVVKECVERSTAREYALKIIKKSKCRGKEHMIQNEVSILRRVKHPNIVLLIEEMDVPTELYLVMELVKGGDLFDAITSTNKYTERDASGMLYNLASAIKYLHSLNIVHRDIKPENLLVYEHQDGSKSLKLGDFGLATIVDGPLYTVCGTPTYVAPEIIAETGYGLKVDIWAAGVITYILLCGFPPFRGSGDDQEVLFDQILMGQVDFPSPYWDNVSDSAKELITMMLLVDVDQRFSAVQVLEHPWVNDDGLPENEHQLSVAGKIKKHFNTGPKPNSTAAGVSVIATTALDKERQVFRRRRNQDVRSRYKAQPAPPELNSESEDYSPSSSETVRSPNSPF
Homeodomain-interacting protein kinase 1 (Homo sapiens), sequence (Q86Z02 whole entry, looked up): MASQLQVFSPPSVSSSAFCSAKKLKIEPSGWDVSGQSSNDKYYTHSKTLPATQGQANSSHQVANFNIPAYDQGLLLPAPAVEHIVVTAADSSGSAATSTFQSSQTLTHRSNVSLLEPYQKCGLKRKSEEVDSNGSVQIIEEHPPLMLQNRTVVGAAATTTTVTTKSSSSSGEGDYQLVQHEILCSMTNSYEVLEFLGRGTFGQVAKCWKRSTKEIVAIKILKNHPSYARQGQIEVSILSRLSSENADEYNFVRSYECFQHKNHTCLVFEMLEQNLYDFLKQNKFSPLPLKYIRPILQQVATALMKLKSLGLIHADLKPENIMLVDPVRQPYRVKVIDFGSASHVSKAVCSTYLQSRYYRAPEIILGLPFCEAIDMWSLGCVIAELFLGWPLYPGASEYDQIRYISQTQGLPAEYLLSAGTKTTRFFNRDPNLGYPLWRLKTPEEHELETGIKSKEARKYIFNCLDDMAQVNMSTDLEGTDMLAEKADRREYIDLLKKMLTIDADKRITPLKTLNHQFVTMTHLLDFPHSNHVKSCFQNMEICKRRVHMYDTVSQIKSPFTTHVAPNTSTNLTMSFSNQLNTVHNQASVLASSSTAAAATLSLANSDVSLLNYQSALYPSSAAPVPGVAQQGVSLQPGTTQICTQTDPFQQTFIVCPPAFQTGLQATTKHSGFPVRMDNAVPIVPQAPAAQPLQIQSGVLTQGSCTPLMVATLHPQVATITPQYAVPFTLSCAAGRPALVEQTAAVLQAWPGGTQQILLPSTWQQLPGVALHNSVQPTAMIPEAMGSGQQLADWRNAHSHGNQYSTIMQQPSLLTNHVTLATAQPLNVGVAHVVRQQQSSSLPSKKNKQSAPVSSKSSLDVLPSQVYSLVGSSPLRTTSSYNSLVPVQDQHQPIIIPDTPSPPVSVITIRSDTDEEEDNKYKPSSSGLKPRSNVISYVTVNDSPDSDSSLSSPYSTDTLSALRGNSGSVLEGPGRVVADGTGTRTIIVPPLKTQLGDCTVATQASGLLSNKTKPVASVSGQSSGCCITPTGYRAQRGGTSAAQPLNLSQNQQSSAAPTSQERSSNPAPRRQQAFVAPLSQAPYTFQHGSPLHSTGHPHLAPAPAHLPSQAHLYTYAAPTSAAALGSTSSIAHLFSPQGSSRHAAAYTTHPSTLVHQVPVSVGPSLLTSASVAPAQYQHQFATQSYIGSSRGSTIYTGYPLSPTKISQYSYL
Tyrosine-protein kinase Tec (Homo sapiens), sequence (P42680 whole entry): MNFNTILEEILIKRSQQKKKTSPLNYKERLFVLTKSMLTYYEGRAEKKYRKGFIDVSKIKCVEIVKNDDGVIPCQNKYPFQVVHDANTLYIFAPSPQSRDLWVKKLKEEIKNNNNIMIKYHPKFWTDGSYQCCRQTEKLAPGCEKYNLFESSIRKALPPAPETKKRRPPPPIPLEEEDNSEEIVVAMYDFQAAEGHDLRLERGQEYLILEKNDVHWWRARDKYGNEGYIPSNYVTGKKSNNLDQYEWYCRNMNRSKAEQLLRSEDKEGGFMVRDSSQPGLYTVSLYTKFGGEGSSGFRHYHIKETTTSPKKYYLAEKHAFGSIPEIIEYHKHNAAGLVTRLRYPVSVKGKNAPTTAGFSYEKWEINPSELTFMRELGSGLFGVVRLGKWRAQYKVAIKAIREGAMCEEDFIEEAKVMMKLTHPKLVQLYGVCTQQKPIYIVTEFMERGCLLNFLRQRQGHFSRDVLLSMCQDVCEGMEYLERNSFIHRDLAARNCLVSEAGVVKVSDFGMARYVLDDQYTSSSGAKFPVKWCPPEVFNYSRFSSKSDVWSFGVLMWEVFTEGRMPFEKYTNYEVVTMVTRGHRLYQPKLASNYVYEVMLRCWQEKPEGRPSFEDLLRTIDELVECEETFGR

IC50 (CCRF-CEM) [µg/mL] | IC50 (L1210) [µg/mL] | IC50 (HeLa) [µg/mL] | Compound | IC50 (FM3A) [µg/mL] | also measured
 |  |  | CNC(=O)NC[C@H]1O[C@@H](n2cnc3c(NC(=O)Nc4ccccc4)ncnc32)[C@H](O)[C@@H]1O |  | inhibition [1]: 43%; inhibition [2]: 33%; inhibition [3]: 37%; inhibition [4]: 35%; inhibition [5]: 32%; inhibition [6]: 38%; inhibition [7]: 38%; inhibition [8]: 45%; inhibition [9]: 41%; inhibition [10]: 30%; inhibition [11]: 37%; inhibition [12]: 40%; inhibition [13]: 30%; inhibition [14]: 37%; inhibition [15]: 33%; inhibition [16]: 31%; Kd [17]: 11.5 µM
> 200 | ≥ 200 | > 200 | CNC(=O)NC[C@H]1O[C@@H](n2cnc3c(NC(=O)Nc4ccc([N+](=O)[O-])cc4)ncnc32)[C@H](O[Si](C)(C)C(C)(C)C)[C@@H]1O[Si](C)(C)C(C)(C)C | > 200 | 
175 (≈ 258 µM) | 74 (≈ 109 µM) | 69 (≈ 102 µM) | CNC(=O)OC[C@H]1O[C@@H](n2cnc3c(NC(=O)NC4CCCCC4)ncnc32)[C@H](O[Si](C)(C)C(C)(C)C)[C@@H]1O[Si](C)(C)C(C)(C)C | > 200 | 
8.3 (≈ 12.4 µM) | 3.8 (≈ 5.66 µM) | 3.2 (≈ 4.77 µM) | CNC(=O)NC[C@H]1O[C@@H](n2cnc3c(NC(=O)Nc4ccccc4)ncnc32)[C@H](O[Si](C)(C)C(C)(C)C)[C@@H]1O[Si](C)(C)C(C)(C)C | 5.9 (≈ 8.79 µM) | IC50 [18]: < 10 µM; Activity [19]: inactive
4.4 (≈ 6.91 µM) | 3.9 (≈ 6.12 µM) | 3.3 (≈ 5.18 µM) | CCCNC(=O)Nc1ncnc2c1ncn2[C@@H]1O[C@H](CNC(=O)NC)[C@@H](O[Si](C)(C)C(C)(C)C)[C@H]1O[Si](C)(C)C(C)(C)C | 4.7 (≈ 7.38 µM) | 
8.3 (≈ 12.1 µM) | 4.6 (≈ 6.72 µM) | 3.8 (≈ 5.55 µM) | CNC(=O)NC[C@H]1O[C@@H](n2cnc3c(NC(=O)NCc4ccccc4)ncnc32)[C@H](O[Si](C)(C)C(C)(C)C)[C@@H]1O[Si](C)(C)C(C)(C)C | 9.2 (≈ 13.4 µM) | 
> 200 | > 200 | > 200 | CNC(=O)OC[C@H]1O[C@@H](n2cnc3c(NC(=O)Nc4cccc(I)c4)ncnc32)[C@H](O[Si](C)(C)C(C)(C)C)[C@@H]1O[Si](C)(C)C(C)(C)C | > 200 | 
175 (≈ 257 µM) | > 200 | 88 (≈ 129 µM) | CCCCCCNC(=O)Nc1ncnc2c1ncn2[C@@H]1O[C@H](COC(=O)NC)[C@@H](O[Si](C)(C)C(C)(C)C)[C@H]1O[Si](C)(C)C(C)(C)C | > 200 | 
> 200 | 101 (≈ 147 µM) | 23 (≈ 33.5 µM) | CNC(=O)OC[C@H]1O[C@@H](n2cnc3c(NC(=O)NCc4ccccc4)ncnc32)[C@H](O[Si](C)(C)C(C)(C)C)[C@@H]1O[Si](C)(C)C(C)(C)C | > 200 | 
14 (≈ 19.8 µM) | 5.6 (≈ 7.94 µM) | 3.4 (≈ 4.82 µM) | CNC(=O)NC[C@H]1O[C@@H](n2cnc3c(NC(=O)Nc4ccc(Cl)cc4)ncnc32)[C@H](O[Si](C)(C)C(C)(C)C)[C@@H]1O[Si](C)(C)C(C)(C)C | 33 (≈ 46.8 µM) | 
15 (≈ 20.9 µM) | 7.7 (≈ 10.7 µM) | 1.5 (≈ 2.09 µM) | CNC(=O)OC[C@H]1O[C@@H](n2cnc3c(NC(=O)Nc4ccc([N+](=O)[O-])cc4)ncnc32)[C@H](O[Si](C)(C)C(C)(C)C)[C@@H]1O[Si](C)(C)C(C)(C)C | 24 (≈ 33.5 µM) | 
